The list is not random: actives were taken first. Their share in the collection is about 4.6%.
OX1R antag-1 = antagonists of human orexin 1 receptor; CHO/OX1R cells, Fluo-8 calcium fluorescence, orexin A; inhibition, % at 5 µM; 330,000 tested, 0.43% active;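 active = inhibition above its plate's threshold, mean inhibition of all tested compounds on the plate plus 3 SD, cut at about 37% in these data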
Target sequence (O43613 whole entry, looked up): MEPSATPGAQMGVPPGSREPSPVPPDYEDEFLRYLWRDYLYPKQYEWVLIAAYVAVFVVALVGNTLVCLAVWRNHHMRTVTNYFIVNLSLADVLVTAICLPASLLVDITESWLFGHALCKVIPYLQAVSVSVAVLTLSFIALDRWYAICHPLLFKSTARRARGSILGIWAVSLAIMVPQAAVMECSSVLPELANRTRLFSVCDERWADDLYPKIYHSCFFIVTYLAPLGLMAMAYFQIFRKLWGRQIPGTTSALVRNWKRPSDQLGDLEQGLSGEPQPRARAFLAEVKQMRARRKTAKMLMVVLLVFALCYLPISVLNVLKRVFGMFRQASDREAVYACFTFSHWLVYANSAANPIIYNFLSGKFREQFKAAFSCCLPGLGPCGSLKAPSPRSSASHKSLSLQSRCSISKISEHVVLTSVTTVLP
OX1R antag-2 = antagonists of human orexin 1 receptor (OX1R). inhibition, % at 6.6 µM. AID 485270. OX1R-expressing cells, FRET antagonist read-out. 330,000 tested, 1.8% active. O43613; in the data active = inhibition mostly above about 38%, no sharp cut-off; inactive = mostly below about 40%
TAAR1 antag = human TAAR1 antagonism | Q96RJ0 | CHO RD-HGA16 TAAR1, Fluo-8 calcium fluorescence, antagonist | inhibition, % at 3 µM | 360,000 tested, 1.5% active | AID 624466;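 active = inhibition above a per-plate cutoff, the mean inhibition of test compounds on that plate plus 3 SD, cut at about 49% in these data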
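Test system – hTAAR1-expressing CHO RD-HGA16 cells, Gα16-coupled · Reagent – β-PEA at EC80 concentration, post-compound challenge · Compound dosing – 3 µM, single point · Timing – 140 s kinetic read after compound, 140 s after agonist · Detection – Fluo-8 intracellular calcium dye fluorescence, real-time kinetic reads · Control set – DMSO and EC80 PEA controls · Repeats – n of 1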
GPR7 antagonist = blocks human GPR7 receptor signaling; 290,000 tested, 1.1% active; P48145; inhibition, % at 4.4 µM; GPR7-expressing cells, fluorescence antagonist assay; in the data active = inhibition above about 16%, passing the limit was not always enough;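 note: cells stimulated with the agonist NPW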
TAAR1 ag = agonists of human TAAR1 | Q96RJ0 | CHO RD-HGA16 TAAR1, Fluo-8 calcium fluorescence; vehicle wells 0%, saturating PEA agonist 100% | activation, % at 3 µM | 360,000 tested, 0.99% active;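 active = activation above the mean activation of all test compounds in the run plus 3 SD, cut at about 38% in these data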
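System: CHO-derived RD-HGA16 cells with stable Gα16 and human TAAR1. Times: 17-24 h plating, Fluo-8 75 min 37 °C, 30 min RT. Measured by: calcium-sensitive Fluo-8 signal, excitation 470-495, emission 515-575 nm. Read-out basis: % activation relative to PEA EC100 response. Control set: DMSO and PEA EC100. Repeats: no replicates (n 1).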
CHO parental Ca = signal in parental CHO cells, OX1R antagonist counter-screen. parental CHO-K1, ATP-induced calcium, Fluo-8 fluorescence. 330,000 tested, 0.63% active. inhibition, % at 5.6 µM;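 active = inhibition above that plate's mean sample inhibition plus 3 SD, cut at about 26% in these data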
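Assay system – parental CHO cells · Reagent – ATP stimulus · Detection – intracellular calcium via Fluo-8 no-wash fluorescent dye · Evaluation – percent inhibition of ATP-evoked calcium rise, normalized to controls · Controls – ATP wells versus no-ATP DMSO wells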
GPR7 antag cf = confirmation of human GPR7 antagonists | shares compounds with GPR7 antagonist | GPR7-expressing cells, calcium fluorescence antagonist mode | inhibition, % at 4.4 µM | 2,400 tested, 52% active; in the data active = inhibition above about 24%;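 note: stimulated with the GPR7 agonist NPW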
MCHR1 antag = counter-screen for GPR7 antagonists: antagonists of human MCHR1 | shares compounds with GPR7 antagonist | MCHR1-expressing cells, fluorescence antagonist assay | inhibition, % at 4.4 µM | 2,400 tested, 62% active; in the data active = inhibition above about 22%
Numbers stand for hits; n = inactive; x = not tested or not shown.

SMILES	OX1R antag-1	OX1R antag-2	TAAR1 antag	GPR7 antagonist	TAAR1 ag	CHO parental Ca	GPR7 antag cf	MCHR1 antag
COc1cc(CN2C[C@@H](CO)O[C@@H](n3cnc4c(NCc5ccco5)ncnc43)C2)cc(OC)c1OC	x	x	n	x	n	x	x	x
COc1ccc2nc(N3CCN(C(=O)C4COc5ccccc5O4)CC3)sc2c1 (centres undefined)	n	n	n	x	n	n	x	x
N#CC(c1ccc(Cl)cc1)c1ccc2c(C(F)(F)F)cc(C(F)(F)F)nc2n1 (centres undefined)	n	n	n	33.2	n	n	58.5	50.5
Cc1cn([C@H]2C[C@H](O)[C@@H](CNCc3ccc(Oc4cc(-n5cccn5)ncn4)cc3)O2)c(=O)[nH]c1=O	x	x	n	x	n	x	x	x
CCOc1ccc(-c2cc(N)n(S(=O)(=O)c3cccc4nsnc34)n2)cc1	n	n	n	n	n	n	x	x
CCOc1c(Br)cc(/C=C(\C#N)C(=O)NC2CC2)cc1OC	n	n	n	24.2	n	n	47.3	41.2
COC(=O)c1cc(S(=O)(=O)N2CCN(c3ccc(C(C)=O)cc3)CC2)cn1C	n	n	n	24.6	n	n	n	41.4
CCC(C)Sc1ccc([C@H]2N[C@@](Cc3ccccc3)(C(=O)OC)[C@H]3C(=O)N(CC)C(=O)[C@@H]23)cc1OC (some centres undefined)	n	n	n	x	n	n	x	x
CCc1cc2c(NCc3ccccc3)nc(C)nc2s1	n	n	n	23	n	n	n	38
Cc1ccc([N+](=O)[O-])cc1NC(=O)Cc1ccc(F)cc1	n	n	n	n	n	n	x	x
COC(=O)C1=C(C)N(C)C(=NCC2CC2)NC1c1cccc(F)c1 (centres undefined)	x	x	n	x	n	x	x	x
O=C(NS(=O)(=O)c1ccc(NC(=O)C2CCCO2)cc1)c1ccccc1 (centres undefined)	n	n	n	n	n	n	x	x
CCS(=O)(=O)c1ncc(Cl)c(C(=O)Nc2ccc(S(=O)(=O)N3CCCC(C)C3)cc2)n1 (centres undefined)	41.4	n	n	59.4	n	46.8	86.0	97.2
Clc1ccccc1-c1nnn(Cc2ccc(-c3nn[nH]n3)cc2)n1	n	n	n	24	n	n	29	n
CC(C)(C)C(=O)/C=c1\[nH]c(=O)/c(=C\c2ccc(F)cc2)s1	n	n	n	n	n	n	x	x
CCCCn1c(=N)n(CC(O)COc2cccc(C)c2)c2ccccc21 (centres undefined)	n	n	n	33	n	n	37	46
O=C(Nc1ccccc1N1CCN(C(=O)c2ccccc2)CC1)c1ccc([N+](=O)[O-])o1	x	x	54.9	36.6	n	x	33.1	34.9
O=C(CNCc1ccccc1Cl)Nc1cc(S(=O)(=O)N2CCOCC2)ccc1Cl	n	n	n	x	n	n	x	x
N#Cc1c2c(nc(N)c1-c1ccccc1)CCCCC2	n	n	n	n	n	n	x	x
NS(=O)(=O)c1ccc(CNC(=O)Cc2cccs2)cc1	n	n	n	n	n	n	x	x
Cn1cc(C(=O)c2cccc(Cl)c2)cc1/C=N\O	n	n	n	22	n	n	n	n
COCc1[nH]nc2c1C(c1cccc(C(F)(F)F)c1)N(c1ccc(OC)cc1)C2=O (centres undefined)	x	x	n	x	n	x	x	x
COc1ccc(CCNC(=O)C2CCN(S(=O)(=O)c3c(C)noc3C)CC2)cc1OC	n	n	n	29	n	n	n	n
Cc1ccccc1C(=O)N(C)[C@H]1C[C@H]2c3[nH]c4ccccc4c3CCN2C(=O)[C@H]1[C@H](C)O	x	x	n	x	n	x	x	x
COc1cccc(CNC(=O)CCn2c(=O)c3cccn3c3cccnc32)c1	n	n	n	n	n	n	x	x
SMILES	OX1R antag-1	OX1R antag-2	TAAR1 antag	GPR7 antagonist	TAAR1 ag	CHO parental Ca	GPR7 antag cf	MCHR1 antag
O=C(COc1ccccc1[N+](=O)[O-])NNC(=O)Nc1cccc2ccccc12	n	n	n	n	n	n	x	x
COc1ccccc1C1CC(c2ccc(Cl)cc2)Nc2ncnn21 (centres undefined)	n	n	n	x	n	n	x	n
Cc1nc2cc(NC(=O)N(C)c3ccc4ccccc4c3)ccc2o1	n	n	n	32.4	n	n	n	26.1
O=C(N[C@H](C(=O)N1CCC[C@H]1C(=O)NCc1ccccc1)C1CCCCC1)c1ccc(Cl)cc1Cl	x	x	n	x	n	x	x	x
O=C(C[C@H]1C[C@@H]2c3cc(NC(=O)c4ccc5c(c4)OCO5)ccc3O[C@@H]2[C@H](CO)O1)NCc1cc(F)ccc1F	x	x	n	x	n	x	x	x
CCOc1ccc(N2CC(C(=O)Nc3ccncc3)CC2=O)cc1 (centres undefined)	n	n	n	25	n	n	n	n
Nc1nc2n(n1)C(c1cccc(Br)c1)CC(c1ccc(F)cc1)N2 (centres undefined)	n	n	n	34.7	n	n	n	n
Cc1ccc(F)cc1-c1cc(C(=O)NCc2cc(C(F)(F)F)cc(C(F)(F)F)c2)[nH]n1	x	x	n	x	n	x	x	x
CCOC(=O)CN1CCCc2nc(C)c(C)cc21	x	x	n	x	n	x	x	x
O=C(Nc1nc2c(F)cc(F)cc2s1)C1CC1	n	n	n	22.7	n	n	n	33.8
COc1ccc(N(CC(=O)NCc2ccccc2)S(=O)(=O)c2c(C)noc2C)cc1	n	n	n	n	n	n	x	x
COCc1[nH]nc2c1C(c1ccccc1)NC2=O (centres undefined)	x	x	n	x	n	x	x	x
CC1(C(=O)NS(=O)(=O)c2cccc(Cl)c2)CCN1C(=O)C1(c2ccc(Cl)cc2)CC1 (centres undefined)	x	x	n	x	n	x	x	x
C[C@H](O)[C@@H]1C(=O)N2CCc3c([nH]c4c(-c5ccccc5)cccc34)[C@@H]2C[C@@H]1N(C)C(=O)c1ccco1	x	x	n	x	n	x	x	x
CC(C)c1ccccc1OCC(O)CN1CCN(S(=O)(=O)c2ccc([N+](=O)[O-])cc2)CC1 (centres undefined)	n	n	n	46.7	n	n	45.0	76.0
Cc1cc(C[n+]2cc(Br)ccc2N)c2ncccc2c1	n	n	n	30.0	n	n	29.4	n
COc1cccc(OCc2cc(C(=O)NCc3cnc4ccccn34)no2)c1	n	n	n	29.8	n	n	32.9	48.2
CN1CCN(C2Cc3ccccc3Sc3ccc(Cl)cc32)CC1 (centres undefined)	n	n	n	x	n	n	x	x
O=C(Nc1ccc(N2CCN(C(=O)c3ccccc3)CC2)cc1)c1ccc(Br)o1	n	n	n	38.2	n	n	38.9	32.4
CC(C)(C)C1CCC(=NNc2ccc(S(N)(=O)=O)cc2[N+](=O)[O-])CC1 (centres undefined)	n	n	n	n	n	n	x	x
O=C(/C=C/c1ccccc1[N+](=O)[O-])N1CCN(c2ccc(F)cc2)CC1	n	n	n	n	n	n	x	x
O=c1c2ccccc2n(CC(O)CN2CCOCC2)c2ccccc12 (centres undefined)	n	n	n	42	n	n	n	n
COC(=O)c1cc(S(=O)(=O)N2CCN(c3ccc([N+](=O)[O-])cc3)CC2)c[nH]1	n	n	n	32.4	n	n	n	n

Screens from PubChem.
